Results reported in ChEMBL document CHEMBL4382274, “NQO1-Selective Activated Prodrug of Triptolide: Synthesis and Antihepatocellular Carcinoma Activity Evaluation” (ACS Med Chem Lett, 2018).
Active and inactive are the calls of the source. No cut-off for these calls is given here.

What was measured:
[1] = system: HepG2; assay: Cytotoxicity against human HepG2 cells up to 20 uM after 48 hrs by XTT assay; assay type: functional, cell-based
[2] = Hepatotoxicity in Balb/c nude mouse xenografted with human HepG2 cells assessed as effect on serum ALT levels at 0.2 mg/kg, ip administered once daily for 15 days; assay type: toxicity, organism-based; conditions: in vivo, 360 h
Method in brief: (§1)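 HepG2-xenografted nude mice were dosed every day for 15 days. Serum ALT, AST, creatinine and blood urea nitrogen were measured and compared with the control.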

[3] = target: T1, General transcription and DNA repair factor IIH helicase/translocase subunit XPB (Homo sapiens, UniProt P19447); assay: Inhibition of […] ATPase activity in human HeLa cell nuclear extracts; assay type: cell-based
T1 sequence (P19447 whole entry): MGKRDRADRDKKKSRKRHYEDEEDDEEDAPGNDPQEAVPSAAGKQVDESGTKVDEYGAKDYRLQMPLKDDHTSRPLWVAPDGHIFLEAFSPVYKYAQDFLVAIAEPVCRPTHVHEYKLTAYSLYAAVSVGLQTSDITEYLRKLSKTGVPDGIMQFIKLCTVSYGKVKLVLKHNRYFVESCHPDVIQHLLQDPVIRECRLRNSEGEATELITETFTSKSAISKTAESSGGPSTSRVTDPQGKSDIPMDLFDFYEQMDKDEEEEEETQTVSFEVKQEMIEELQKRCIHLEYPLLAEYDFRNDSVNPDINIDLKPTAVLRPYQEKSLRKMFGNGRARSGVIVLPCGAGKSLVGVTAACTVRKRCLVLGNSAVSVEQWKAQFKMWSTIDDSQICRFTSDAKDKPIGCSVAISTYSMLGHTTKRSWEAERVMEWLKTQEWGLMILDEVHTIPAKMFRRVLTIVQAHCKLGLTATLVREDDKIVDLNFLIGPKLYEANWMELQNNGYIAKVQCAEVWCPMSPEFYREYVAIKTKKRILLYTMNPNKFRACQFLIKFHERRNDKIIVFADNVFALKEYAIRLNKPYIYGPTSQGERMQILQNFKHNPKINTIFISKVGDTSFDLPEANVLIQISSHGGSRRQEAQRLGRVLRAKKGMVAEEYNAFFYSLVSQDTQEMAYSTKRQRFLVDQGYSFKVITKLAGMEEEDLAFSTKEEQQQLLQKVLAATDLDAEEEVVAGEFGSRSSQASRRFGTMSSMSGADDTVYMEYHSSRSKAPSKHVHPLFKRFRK

[4] = Renal toxicity in Balb/c nude mouse xenografted with human HepG2 cells assessed as increase in serum creatinine levels at 0.2 mg/kg, ip administered once daily for 15 days; assay type: organism-based; conditions: in vivo, 360 h; method in brief: as §1
[5] = Toxicity in Balb/c nude mouse xenografted with human HepG2 cells assessed as change in body weight at 0.2 mg/kg, ip administered once daily for 15 days measured during compound dosing; assay type: organism-based; conditions: in vivo, 360 h
Method in brief: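 Xenografted nude mice (8/group) received ip doses once daily for two weeks, starting one week after HepG2 inoculation. Body weight was recorded throughout the treatment period.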

[6] = system: HepG2; assay: Antitumor activity against human HepG2 cells xenografted in Balb/c nude mouse assessed as reduction in tumor growth at 0.2 mg/kg, ip administered once daily for 15 days; assay type: functional, organism-based
Method in brief: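 HepG2 cells were inoculated into nude mice, and daily ip dosing began one week later and ran for two weeks. Tumour volume was followed over the treatment, and tumours were weighed and imaged at the end. n = 8 mice/group; Student's t test was used against the control.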

[7] = system: HepG2; assay: Cytotoxicity against human HepG2 cells after 48 hrs by XTT assay; assay type: functional, cell-based; conditions: HepG2, 48 h
[8] = Renal toxicity in Balb/c nude mouse xenografted with human HepG2 cells assessed as increase in serum BUN levels at 0.2 mg/kg, ip administered once daily for 15 days; assay type: organism-based; conditions: in vivo, 360 h; method in brief: as §1
[9] = system: Hepatocyte; assay: Cytotoxicity against primary hepatocytes (unknown origin) after 48 hrs by XTT assay; assay type: cell-based
[10] = Hepatotoxicity in Balb/c nude mouse xenografted with human HepG2 cells assessed as effect on serum AST levels at 0.2 mg/kg, ip administered once daily for 15 days; assay type: toxicity, organism-based; conditions: in vivo, 360 h; method in brief: as §1
[11] = Renal toxicity in Balb/c nude mouse xenografted with human HepG2 cells assessed as glomerular capillary loop lesions at 0.2 mg/kg, ip administered once daily for 15 days by hematoxylin and eosin staining based microscopic analysis; assay type: organism-based; conditions: in vivo, 360 h
Method in brief: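 After 15 days of daily dosing, kidneys from xenografted nude mice were sectioned, H&E stained and examined at ×200 for glomerular capillary loop lesions, alongside control sections.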

[12] = Hepatotoxicity in Balb/c nude mouse xenografted with human HepG2 cells assessed as pathological abnormalities at 0.2 mg/kg, ip administered once daily for 15 days by hematoxylin and eosin staining based microscopic analysis; assay type: toxicity, organism-based; conditions: in vivo, 360 h
[13] = Toxicity in Balb/c nude mouse at 0.2 mg/kg, ip; assay type: organism-based; conditions: in vivo
[14] = Plasma concentration in KM mouse at 1 mg/kg, ip administered as single dose at 2 hrs post dose; assay type: ADME, organism-based
Method in brief: (§2)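 Mice received a single ip dose at 1.0 mg/kg. Levels were measured in plasma, liver and kidney with a validated analytical method, and plasma was sampled over time to 2 h and beyond. Derived values were absorption, distribution and terminal half-lives, tmax, Cmax and AUC tissue/plasma ratios.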

[15] = system: A549; assay: Cytotoxicity against human A549 cells after 48 hrs by XTT assay; assay type: functional, cell-based; conditions: A549, 48 h
[16] = Toxicity in Balb/c nude mouse xenografted with human HepG2 cells assessed as change in body weight at 0.3 to 1 mg/kg, ip administered once daily for 15 days measured during compound dosing; assay type: organism-based; conditions: in vivo, 360 h
Method in brief: (§3)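 HepG2 xenograft in nude mice. Dosing began one week after cell inoculation, ip once daily for two weeks. Tumor volume was followed during treatment, tumor weight taken at the end, and body weight monitored throughout. n = 8 mice/group; Student's t test against control.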

[17] = Hepatotoxicity in Balb/c nude mouse xenografted with human HepG2 cells assessed as pathological abnormalities at 0.3 to 1 mg/kg, ip administered once daily for 15 days by hematoxylin and eosin staining based microscopic analysis; assay type: toxicity, organism-based; conditions: in vivo, 360 h
[18] = Cmax in KM mouse at 1 mg/kg, ip administered as single dose; assay type: ADME, organism-based; design: dose 1 mg/kg, route intraperitoneal; conditions: in vivo; method in brief: as §2
[19] = target: CYP450 (Homo sapiens, UniProt P04798+P05177+P05181+P08684+P10632+P10635+P11509+P11712+P13584+P20813+P20815+P20853+P24462+P24903+P33260+P33261+P51589+P78329+P98187+Q02928+Q08477+Q16678+Q16696+Q5TCH4+Q6VVX0+Q7Z449+Q8TAV3+Q96SQ9+Q9HB55); assay: Half life in human liver microsomes assessed as CYP450-mediated compound degradation at 10 uM by UV-HPLC analysis; assay type: ADME
Method in brief: (§4)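 Compound was incubated for 1 h in vitro in human plasma or human liver microsomes, and half-life was determined from its disappearance.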

[20] = system: Keratinocyte; assay: Cytotoxicity against human keratinocytes after 48 hrs by XTT assay; assay type: cell-based
[21] = Ratio of AUC in KM mouse kidney to plasma at 1 mg/kg, ip administered as single dose; assay type: ADME, organism-based; conditions: other tissue; method in brief: as §2
[22] = target: T2, NAD(P)H dehydrogenase [quinone] 1 (Homo sapiens, UniProt P15559); assay: Prodrug activation in human HepG2 cell lysates assessed as NQO1-mediated CX-21 formation at 10 uM after 60 mins in presence of NADPH and NQO1 inhibitor dicoumarol by HPLC analysis; assay type: subcellular, Lysate; conditions: hepg2, 1 h
T2 sequence (P15559 whole entry): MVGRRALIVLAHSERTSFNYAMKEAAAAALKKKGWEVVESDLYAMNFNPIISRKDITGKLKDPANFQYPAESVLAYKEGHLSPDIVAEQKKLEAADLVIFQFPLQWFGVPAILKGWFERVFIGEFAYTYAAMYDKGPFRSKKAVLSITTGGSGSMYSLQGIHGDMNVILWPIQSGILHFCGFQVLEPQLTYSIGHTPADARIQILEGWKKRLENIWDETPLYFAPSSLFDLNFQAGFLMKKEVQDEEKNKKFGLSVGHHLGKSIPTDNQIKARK

[23] = target: T2, NAD(P)H dehydrogenase [quinone] 1; assay: Prodrug activation in human HepG2 cell lysates assessed as NQO1-mediated triptolide formation at 10 uM up to 60 mins in presence of NADPH by HPLC analysis; assay type: subcellular, Lysate; conditions: hepg2, 1 h
[24] = target: T2, NAD(P)H dehydrogenase [quinone] 1; assay: Prodrug activation in human HepG2 cell lysates assessed as NQO1-mediated CX-21 formation at 10 uM up to 60 mins in presence of NADPH by HPLC analysis; assay type: subcellular, Lysate; conditions: hepg2, 1 h
[25] = Hepatotoxicity in Balb/c nude mouse xenografted with human HepG2 cells assessed as effect on serum ALT levels at 0.3 to 1 mg/kg, ip administered once daily for 15 days; assay type: toxicity, organism-based; conditions: in vivo, 360 h
Method in brief: (§5)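 Nude mice were dosed ip every day for 15 days at 0.2 mg/kg (reference), 0.3 mg/kg or 1.0 mg/kg. Serum ALT, AST, creatinine and BUN were measured. Kidney sections were H&E stained and examined at X200. Comparisons were made against control.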

[26] = Plasma concentration in KM mouse at 1 mg/kg, ip administered as single dose after 2 hrs; assay type: ADME, organism-based; conditions: in vivo, BLD = below limit of detection; method in brief: as §2
[27] = Cytotoxicity against human skin fibroblasts after 48 hrs by XTT assay
[28] = system: HeLa; assay: Cytotoxicity against human HeLa cells after 48 hrs by XTT assay; assay type: functional, cell-based
[29] = system: HepG2; assay: Antitumor activity against human HepG2 cells xenografted in Balb/c nude mouse assessed as reduction in tumor growth at 0.3 to 1 mg/kg, ip administered once daily for 15 days; assay type: functional, organism-based; method in brief: as §3
[30] = Distribution half life in KM mouse at 1 mg/kg, ip administered as single dose; assay type: ADME, organism-based; conditions: in vivo, read-out: alphat1/2; method in brief: as §2
[31] = system: carboxyl ester hydrolase; assay: Half life in human plasma assessed as carboxyl ester hydrolase-mediated compound degradation at 10 uM by UV-HPLC analysis; assay type: ADME, cell-free; method in brief: as §4
[32] = target: NQO1 (NAD(P)H dehydrogenase [quinone] 1) (Homo sapiens, UniProt P15559); assay: Half life in human HepG2 cell lysates assessed as NQO1-mediated compound degradation at 10 uM in presence of NADPH by HPLC analysis; assay type: ADME, subcellular, Lysate
NQO1 (NAD(P)H dehydrogenase [quinone] 1), sequence (P15559 whole entry): as above

[33] = Toxicity in Balb/c nude mouse at 1 mg/kg, ip; assay type: organism-based; conditions: in vivo
Method in brief: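 In a preliminary experiment, nude mice were given a single ip dose of 1.0 mg/kg and observed for toxic symptoms.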

[34] = Time at which plasma concentration stays above in vitro IC50 for antiproliferative activity against human HepG2 cells in KM mouse at 1 mg/kg, ip administered as single dose; assay type: organism-based; conditions: in vivo; method in brief: as §2
[35] = Hepatotoxicity in Balb/c nude mouse xenografted with human HepG2 cells assessed as effect on serum AST levels at 0.3 to 1 mg/kg, ip administered once daily for 15 days; assay type: toxicity, organism-based; conditions: in vivo, 360 h; method in brief: as §5
[36] = Terminal half life in KM mouse at 1 mg/kg, ip administered as single dose; assay type: ADME, organism-based; conditions: in vivo, read-out: beta t1/2; method in brief: as §2
[37] = Tmax in KM mouse at 1 mg/kg, ip administered as single dose; assay type: ADME, organism-based; conditions: in vivo; method in brief: as §2
[38] = system: HepG2; assay: Cytotoxicity against human HepG2 cells after 48 hrs in presence of NQO1 inhibitor dicoumarol by XTT assay; assay type: functional, cell-based
[39] = Ratio of AUC in KM mouse liver to plasma at 1 mg/kg, ip administered as single dose; assay type: ADME, organism-based; conditions: other tissue; method in brief: as §2
[40] = target: T2, NAD(P)H dehydrogenase [quinone] 1; assay: Prodrug activation in human HepG2 cell lysates assessed as NQO1-mediated triptolide formation at 10 uM after 60 mins in presence of NADPH and NQO1 inhibitor dicoumarol by HPLC analysis; assay type: subcellular, Lysate; conditions: hepg2, 1 h
[41] = Therapeutic index, ratio of IC50 for primary hepatocytes (unknown origin) to IC50 for human HepG2 cells; assay type: toxicity; conditions: primary hepatocytes (unknown origin) versus HepG2 cells, read-out: Ratio IC50

Structure (SMILES): O=c1oc2ccccc2c(O)c1Cc1c(O)c2ccccc2oc1=O
- Activity [1]: inactive

Structure (SMILES): CC(C)[C@]12O[C@H]1[C@@H]1O[C@]13[C@]1(O[C@H]1C[C@H]1C4=C(CC[C@@]13C)C(=O)OC4)[C@@H]2O [TRIPTOLIDE]
- Activity [2]: Non-Toxic
- inhibition (INH) [3]: Active
- Activity [4]: Toxic
- Activity [5]: Non-Toxic
- Activity [6]: Active
- IC50 [7]: 43.3 nM
- Activity [8]: Toxic
- IC50 [9]: 37.7 nM
- Activity [10]: Non-Toxic
- Activity [11]: Toxic
- Activity [12]: Non-Toxic
- Activity [13]: Non-Toxic

Structure (SMILES): CC1=C(C)C(=O)C(C(C)(C)CC(=O)O[C@@H]2[C@@]3(C(C)C)O[C@H]3[C@@H]3O[C@]34[C@]23O[C@H]3C[C@H]2C3=C(CC[C@@]24C)C(=O)OC3)=C(C)C1=O
- concentration at 2 h [14]: 1.38 ng/mL
- IC50 [15]: 59.4 nM
- Activity [16]: Non-Toxic
- Activity [17]: Non-Toxic
- Cmax [18]: 243 ng/mL
- half-life at 10 µM [19]: > 60 min
- IC50 [20]: > 1000 nM
- Ratio [21]: < 5%
- Drug metabolism [22]: Metabolite_Notdetected
- inhibition (INH) [3]: Not Active
- Drug metabolism [23]: Metabolite_Detected
- Drug metabolism [24]: Metabolite_Detected
- Activity [25]: Non-Toxic
- Cp [26]: Bld
- IC50 [27]: > 1000 nM
- IC50 [28]: 38.2 nM
- Activity [29]: Active
- half-life [30]: 15.1 min
- half-life at 10 µM [31]: > 60 min
- IC50 [7]: 54.3 nM
- half-life at 10 µM [32]: 7.27 min
- Activity [33]: Non-Toxic
- IC50 [9]: 540 nM
- Time [34]: 40 min
- Activity [35]: Non-Toxic
- half-life [36]: 154 min
- Tmax [37]: 3 min
- Activity [38]: inactive
- Ratio [39]: < 5%
- Drug metabolism [40]: Metabolite_Notdetected
- selectivity ratio [41]: 9.89
